Results taken from ChEMBL document CHEMBL1129731, “The chemistry of pseudomonic acid. 17. Dual-action C-1 oxazole derivatives of pseudomonic acid having an extended spectrum of antibacterial activity” (J Med Chem, 1996).
≈ marks a conversion by molar mass, not a printed value.

Assays:
Klebsiella pneumoniae = assay: compound was tested for antibacterial activity against Klebsiella pneumoniae E70.; assay type: functional
Method in brief: (§1)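 Broth microdilution in Mueller–Hinton broth; overnight broth cultures added to final 5 × 10^5 cfu/mL; incubated 37 °C, 18 h. MIC (µg/mL) taken as lowest concentration inhibiting growth.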

Staphylococcus aureus [1] = assay: compound was tested for antibacterial activity against Staphylococcus aureus F 89.; assay type: functional; method in brief: as §1
Escherichia coli [2] = assay: compound was tested for antibacterial activity against Escherichia coli DC0.; assay type: functional
Isoleucine--tRNA ligase [3] = target: T1, Isoleucine--tRNA ligase (Staphylococcus aureus, UniProt P41972); assay: Inhibitory activity against isoleucyl-tRNA synthetase (IRS) of Staphylococcus aureus; assay type: functional
T1 sequence (P41972 whole entry): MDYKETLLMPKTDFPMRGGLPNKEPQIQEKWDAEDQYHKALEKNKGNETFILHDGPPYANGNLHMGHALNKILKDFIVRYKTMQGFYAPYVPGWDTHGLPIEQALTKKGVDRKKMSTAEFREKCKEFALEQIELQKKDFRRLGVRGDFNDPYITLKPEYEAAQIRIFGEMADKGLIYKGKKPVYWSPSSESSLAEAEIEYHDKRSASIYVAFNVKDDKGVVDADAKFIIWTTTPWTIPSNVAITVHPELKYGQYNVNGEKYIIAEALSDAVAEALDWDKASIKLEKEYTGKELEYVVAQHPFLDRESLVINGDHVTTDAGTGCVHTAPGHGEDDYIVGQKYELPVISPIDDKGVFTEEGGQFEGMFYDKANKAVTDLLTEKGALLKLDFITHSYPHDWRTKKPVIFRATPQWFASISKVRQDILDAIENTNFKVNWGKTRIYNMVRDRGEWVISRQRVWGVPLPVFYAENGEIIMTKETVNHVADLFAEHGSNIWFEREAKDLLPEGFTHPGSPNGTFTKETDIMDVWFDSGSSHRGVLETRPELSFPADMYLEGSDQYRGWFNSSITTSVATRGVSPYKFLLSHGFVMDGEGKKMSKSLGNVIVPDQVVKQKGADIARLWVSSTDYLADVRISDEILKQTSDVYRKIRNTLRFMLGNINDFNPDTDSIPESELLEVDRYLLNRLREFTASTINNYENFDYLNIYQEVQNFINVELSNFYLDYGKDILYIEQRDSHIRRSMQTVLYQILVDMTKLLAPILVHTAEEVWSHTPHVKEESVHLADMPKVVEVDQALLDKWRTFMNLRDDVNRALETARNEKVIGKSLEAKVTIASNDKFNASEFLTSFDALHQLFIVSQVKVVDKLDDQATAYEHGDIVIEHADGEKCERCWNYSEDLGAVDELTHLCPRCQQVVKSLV

Staphylococcus aureus [4] = assay: compound was tested for antibacterial activity against Staphylococcus aureus NCTC 6571.; assay type: functional; method in brief: as §1
Haemophilus influenzae = assay: compound was tested for antibacterial activity against Haemophilus influenzae Q1.; assay type: functional
Method in brief: (§2)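 Broth microdilution in Mueller–Hinton broth supplemented (final) with 5% heat-inactivated horse serum, 0.02 mg/mL hematin and 0.08 mg/mL NAD; inoculum 5 × 10^5 cfu/mL from overnight broth cultures; 37 °C for 18 h; MIC (µg/mL) read as lowest concentration inhibiting growth.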

Pseudomonas aeruginosa = assay: compound was tested for antibacterial activity against Pseudomonas aeruginosa K799 wt.; assay type: functional; method in brief: as §1
[5] = system: Staphylococcus epidermidis; assay: compound was tested for antibacterial activity aagainst Staphylococcus epidermidis PHLN 20.; assay type: functional; method in brief: as §1
Escherichia coli [6] = assay: compound was tested for antibacterial activity against Escherichia coli DC2.; assay type: functional; method in brief: as §1
Staphylococcus aureus [7] = assay: compound was tested for antibacterial activity against Staphylococcus aureus C 37.; assay type: functional
Streptococcus pneumoniae = assay: compound was tested for antibacterial activity against Strep. pneumoniae 1761.; assay type: functional; method in brief: as §2
Enterococcus faecalis = assay: compound was tested for antibacterial activity against Ent. faecalis I; assay type: functional; method in brief: as §1
Moraxella catarrhalis = assay: compound was tested for antibacterial activity against Moraxella catarrhalis 1502.; assay type: functional; method in brief: as §2
Streptococcus pyogenes = assay: compound was tested for antibacterial activity against Streptococcus pyogenes CN10.; assay type: functional; method in brief: as §2
Proteus mirabilis = assay: compound was tested for antibacterial activity against Pr. mirabilis C889.; assay type: functional; method in brief: as §1
Bacteroides fragilis [8] = assay: compound was tested for antibacterial activity Bacteroides fragilis NCTC 10581.; assay type: functional
Enterobacter cloacae = assay: compound was tested for antibacterial activity against Ent. cloacae N1.; assay type: functional
[9] = target: Isoleucine--tRNA ligase, Staphylococcus aureus (UniProt P41972); assay: compound was tested for inhibitory activity of isoleucyl-tRNA synthetase (IRS).
Mus musculus [10] = assay: Total […] dose against Staphylococcus aureus after po administration (1+5 hr post infection) to mouse; assay type: organism-based; details: in vivo
Method in brief: (§3)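 CD1 male mice, groups of five, infected ip with S. aureus Smith, 1.3 × 10^10 cfu (po groups) or 5 × 10^9 cfu (sc groups); dosed po or sc at 1 + 5 h postinfection, 0.2 mL/mouse. CD50 = total dose protecting 50% of mice from death, scored day 2 postinfection.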

Mus musculus [11] = assay: Total […] dose against Staphylococcus aureus after sc administration (1+5 hr post infection) to mouse; assay type: organism-based; details: in vivo; method in brief: as §3
Staphylococcus aureus [12] = assay: Minimal inhibitory concentration against Staphylococcus aureus Smith; assay type: functional; method in brief: as §1
[13] = system: Isoleucine--tRNA ligase (Staphylococcus aureus); assay: Inhibitory activity against isoleucyl-tRNA synthetase (IRS) of Staphylococcus aureus NCTC 6571
Staphylococcus aureus [14] = assay: Minimum inhibitory concentration against Staphylococcus aureus C 7; assay type: functional; method in brief: as §1
Isoleucine--tRNA ligase [15] = target: T1, Isoleucine--tRNA ligase; assay: Inhibitory activity against isoleucyl-tRNA synthetase (IRS) of Staphylococcus aureus 11481
Isoleucine--tRNA ligase [16] = target: T1, Isoleucine--tRNA ligase; assay: Inhibitory activity against isoleucyl-tRNA synthetase (IRS) of Staphylococcus aureus C 7
Bacteroides fragilis [17] = assay: compound was tested for antibacterial activity against Bacteroides fragilis NCTC 10581.; assay type: functional
Mus musculus [18] = assay: Total […] dose against Staphylococcus aureus after sc administration (1+5 hr post infection) to mouse; details: in vivo

Row | MIC (Klebsiella pneumoniae) | MIC (Staphylococcus aureus [1]) | MIC (Escherichia coli [2]) | MIC (Staphylococcus aureus [4]) | MIC (Haemophilus influenzae) | MIC (Pseudomonas aeruginosa) | MIC [5] | MIC (Escherichia coli [6]) | MIC (Staphylococcus aureus [7]) | MIC (Streptococcus pneumoniae) | MIC (Enterococcus faecalis) | MIC (Moraxella catarrhalis) | MIC (Streptococcus pyogenes) | MIC (Proteus mirabilis) | MIC (Bacteroides fragilis [8]) | MIC (Enterobacter cloacae) | SMILES | also measured
1 | 64 µg/mL (≈ 129 µM) | 64 µg/mL (≈ 129 µM) | 32 µg/mL (≈ 64.7 µM) | 0.125 µg/mL (≈ 0.253 µM) | < 0.06 µg/mL | > 64 µg/mL | 0.125 µg/mL (≈ 0.253 µM) | < 0.06 µg/mL | 32 µg/mL (≈ 64.7 µM) | < 0.06 µg/mL | 32 µg/mL (≈ 64.7 µM) | 0.125 µg/mL (≈ 0.253 µM) | < 0.06 µg/mL | 64 µg/mL (≈ 129 µM) | 16 µg/mL (≈ 32.4 µM) | 16 µg/mL (≈ 32.4 µM) | C/C(=C\c1ncc(-c2csc([N+](=O)[O-])c2)o1)C[C@@H]1OC[C@H](C[C@@H]2O[C@H]2[C@@H](C)[C@H](C)O)[C@@H](O)[C@H]1O | IC50 (Isoleucine--tRNA ligase [3]): 4.45 nM
2 | > 64 µg/mL | > 64 µg/mL | > 64 µg/mL | 2 µg/mL (≈ 4.06 µM) | < 0.06 µg/mL | > 64 µg/mL | < 0.06 µg/mL | 1 µg/mL (≈ 2.03 µM) | > 64 µg/mL | 0.5 µg/mL (≈ 1.02 µM) | 64 µg/mL (≈ 130 µM) | 0.25 µg/mL (≈ 0.508 µM) | 0.25 µg/mL (≈ 0.508 µM) | > 64 µg/mL | 0.5 µg/mL (≈ 1.02 µM) | > 64 µg/mL | C/C(=C\c1ncc(-c2ncc([N+](=O)[O-])n2C)o1)C[C@@H]1OC[C@H](C[C@@H]2O[C@H]2[C@@H](C)[C@H](C)O)[C@@H](O)[C@H]1O | IC50 [9]: 0.0007 µg/mL (≈ 0.00142 µM)

The remaining lines, values behind:

Row | SMILES | MIC (Klebsiella pneumoniae) | MIC (Staphylococcus aureus [1]) | MIC (Escherichia coli [2]) | MIC (Staphylococcus aureus [4]) | MIC (Haemophilus influenzae) | MIC (Pseudomonas aeruginosa) | MIC [5] | MIC (Escherichia coli [6]) | MIC (Staphylococcus aureus [7]) | MIC (Streptococcus pneumoniae) | MIC (Enterococcus faecalis) | MIC (Moraxella catarrhalis) | MIC (Streptococcus pyogenes) | MIC (Proteus mirabilis) | MIC (Bacteroides fragilis [8]) | MIC (Enterobacter cloacae) | also measured
3 | CC1(C)S[C@@H]2[C@H](NC(=O)[C@H](N)c3ccc(O)cc3)C(=O)N2[C@H]1C(=O)O [AMOXICILLIN] | – | – | – | – | – | – | – | – | – | – | – | – | – | – | – | – | CD50 (Mus musculus [10]): 0.24 mg/kg; CD50 (Mus musculus [11]): 0.28 mg/kg; MIC (Staphylococcus aureus [12]): 0.25 µg/mL (≈ 0.684 µM)
4 | C/C(=C\C(=O)OCCCCCCCCC(=O)O)C[C@@H]1OC[C@H](C[C@@H]2O[C@H]2[C@@H](C)[C@H](C)O)[C@@H](O)[C@H]1O [MUPIROCIN] | > 64 µg/mL | > 64 µg/mL | – | < 0.06 µg/mL | < 0.06 µg/mL | > 64 µg/mL | 0.125 µg/mL (≈ 0.25 µM) | 0.13 µg/mL (≈ 0.26 µM) | – | < 0.06 µg/mL | 32 µg/mL (≈ 63.9 µM) | 0.5 µg/mL (≈ 0.999 µM) | < 0.06 µg/mL | > 64 µg/mL | – | – | IC50 [13]: 0.0008 µg/mL (≈ 0.0016 µM); MIC (Staphylococcus aureus [14]): > 2050 µg/mL; IC50 (Isoleucine--tRNA ligase [15]): 280 nM; IC50 (Isoleucine--tRNA ligase [16]): 39900 nM; MIC (Bacteroides fragilis [17]): > 64 µg/mL
5 | CN[C@H](CC(C)C)C(=O)N[C@H]1C(=O)N[C@@H](CC(N)=O)C(=O)N[C@H]2C(=O)N[C@H]3C(=O)N[C@H](C(=O)N[C@H](C(=O)O)c4cc(O)cc(O)c4-c4cc3ccc4O)[C@H](O)c3ccc(c(Cl)c3)Oc3cc2cc(c3O[C@@H]2O[C@H](CO)[C@@H](O)[C@H](O)[C@H]2O[C@H]2C[C@](C)(N)[C@H](O)[C@H](C)O2)Oc2ccc(cc2Cl)[C@H]1O [VANCOMYCIN] | – | – | – | – | – | – | – | – | – | – | – | – | – | – | – | – | CD50 (Mus musculus [18]): 3.8 mg/kg
